Results published in ChEMBL document CHEMBL4130443, “Targeting breast cancer stem cells by novel HDAC3-selective inhibitors” (Eur J Med Chem, 2017).
The source made the active and inactive calls. No cut-off for these calls is given here.

Experiments:
[1] = biological target: Histone deacetylase 3/Nuclear receptor corepressor 2 (HDAC3/NCoR2) (Homo sapiens) (UniProt O15379+Q9Y618); experiment: Inhibition of human HDAC3/NCOR2 at 1 uM using p53 (379 to 382 residues) derived fluorogenic peptide RHKKAc; assay type: protein-complex assay
Method in brief: (§1)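 Isoform profiling run by a commercial vendor with compounds at 1 µM. Values are percent inhibition, each the average of two determinations.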

Histone deacetylase 2 = Histone deacetylase 2 (Homo sapiens, UniProt Q92769); experiment: Inhibition of human HDAC2 using p53 (379 to 382 residues) derived fluorogenic peptide RHKKAc
[2] = biological target: Histone deacetylase 4 (Homo sapiens) (UniProt P56524); experiment: Inhibition of human HDAC4 at 1 uM using Boc-Lys(trifluoroacetyl)-AMC substrate; method in brief: as §1
MDA-MB-231 [3] = experiment: Cytotoxicity in human MDA-MB-231 cells assessed as reduction in cell viability incubated for 24 to 72 hrs by MTT assay; assay type: functional, cell-based
Method in brief: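 MDA-MB-231 seeded 5,000 cells/well with 10% FBS, left overnight, then exposed to agents in 5% FBS for 24, 48 and 72 h. MTT added for 1 h, dye dissolved in DMSO, absorbance at 560 nm. Viability given as percent of the matching vehicle-treated control. N = 6.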

MDA-MB-231 [4] = experiment: Inhibition of colony formation of human MDA-MB-231 cells incubated for 48 hrs by crystal violet staining based assay; conditions: MDA-MB-231, 48 h
[5] = biological target: Histone deacetylase 3 (Homo sapiens) (UniProt O15379); experiment: Inhibition of HDAC3 in human MDA-MB-231 cells assessed as reduction in Akt phosphorylation at 0.5 to 5 uM by immunoblotting; assay type: cell-based
Method in brief: (§2)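 Monolayer cells treated in 5% FBS at graded concentrations. Lysed in SDS/EDTA/Tris pH 8.1 buffer, equal protein immunoblotted with primary antibodies 1:1000 overnight at 4°C. Detected by ECL for phospho-Akt, β-catenin and histone H3 pan/H3K9 acetylation.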

[6] = biological target: Histone deacetylase 3 (Homo sapiens) (UniProt O15379); experiment: Inhibition of HDAC3 in human MDA-MB-231 cells assessed as increase in histone H3 acetylation at 0.5 to 5 uM by immunoblotting; assay type: cell-based; method in brief: as §2
MDA-MB-231 [7] = experiment: Inhibition of cancer stem cell subpopulation of human MDA-MB-231 cells assessed as CD44+/CD24low subpopulation level at 0.1 to 5 uM by flow cytometry; assay type: functional, cell-based
Method in brief: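 Cells exposed to DMSO or compound at graded concentrations, then harvested and washed in stain buffer. Stained with FITC- or phycoerythrin-conjugated anti-CD44 and anti-CD24 for 30 min on ice in the dark, resuspended in PBS, and CD44+/CD24low fraction read by flow cytometry.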

MDA-MB-231 [8] = experiment: Inhibition of tumorogenicity of human MDA-MB-231 cells xenografted in NOD/SCID mouse injected with cells pretreated with 5 uM compound for 48 hrs assessed as reduction in tumor incidence at 100 mg/kg, po dosed via gavage once daily starting on day 2 post injection and continuing through day 12; assay type: functional, organism-based
Method in brief: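 Cells pretreated 48 h with 5 µM compound or DMSO, trypsinized and injected at 50,000 cells/0.1 ml in 50% Matrigel into the left 4th inguinal mammary fat pad of female NOD/SCID mice (N = 10 per group). Dosed 100 mg/kg by oral gavage once daily in 0.5% methylcellulose/0.1% Tween 80 in water. Caliper volume = (width² x length) x 0.52. Incidence by log-rank test, volume at day 27 by t-test.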

Sequence of Histone deacetylase 3 (Homo sapiens) (O15379 whole entry): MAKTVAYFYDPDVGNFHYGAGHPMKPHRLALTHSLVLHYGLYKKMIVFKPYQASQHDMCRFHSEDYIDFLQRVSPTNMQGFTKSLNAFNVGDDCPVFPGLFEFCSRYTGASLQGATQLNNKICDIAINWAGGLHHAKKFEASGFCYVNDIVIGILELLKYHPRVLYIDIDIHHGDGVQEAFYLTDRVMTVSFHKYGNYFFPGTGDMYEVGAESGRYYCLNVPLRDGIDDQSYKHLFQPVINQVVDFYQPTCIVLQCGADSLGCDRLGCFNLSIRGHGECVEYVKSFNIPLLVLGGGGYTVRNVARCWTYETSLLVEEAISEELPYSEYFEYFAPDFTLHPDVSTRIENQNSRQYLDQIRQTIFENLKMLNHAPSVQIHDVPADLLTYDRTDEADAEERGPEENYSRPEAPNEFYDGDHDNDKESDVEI
Sequence of Histone deacetylase 4 (Homo sapiens) (P56524 whole entry): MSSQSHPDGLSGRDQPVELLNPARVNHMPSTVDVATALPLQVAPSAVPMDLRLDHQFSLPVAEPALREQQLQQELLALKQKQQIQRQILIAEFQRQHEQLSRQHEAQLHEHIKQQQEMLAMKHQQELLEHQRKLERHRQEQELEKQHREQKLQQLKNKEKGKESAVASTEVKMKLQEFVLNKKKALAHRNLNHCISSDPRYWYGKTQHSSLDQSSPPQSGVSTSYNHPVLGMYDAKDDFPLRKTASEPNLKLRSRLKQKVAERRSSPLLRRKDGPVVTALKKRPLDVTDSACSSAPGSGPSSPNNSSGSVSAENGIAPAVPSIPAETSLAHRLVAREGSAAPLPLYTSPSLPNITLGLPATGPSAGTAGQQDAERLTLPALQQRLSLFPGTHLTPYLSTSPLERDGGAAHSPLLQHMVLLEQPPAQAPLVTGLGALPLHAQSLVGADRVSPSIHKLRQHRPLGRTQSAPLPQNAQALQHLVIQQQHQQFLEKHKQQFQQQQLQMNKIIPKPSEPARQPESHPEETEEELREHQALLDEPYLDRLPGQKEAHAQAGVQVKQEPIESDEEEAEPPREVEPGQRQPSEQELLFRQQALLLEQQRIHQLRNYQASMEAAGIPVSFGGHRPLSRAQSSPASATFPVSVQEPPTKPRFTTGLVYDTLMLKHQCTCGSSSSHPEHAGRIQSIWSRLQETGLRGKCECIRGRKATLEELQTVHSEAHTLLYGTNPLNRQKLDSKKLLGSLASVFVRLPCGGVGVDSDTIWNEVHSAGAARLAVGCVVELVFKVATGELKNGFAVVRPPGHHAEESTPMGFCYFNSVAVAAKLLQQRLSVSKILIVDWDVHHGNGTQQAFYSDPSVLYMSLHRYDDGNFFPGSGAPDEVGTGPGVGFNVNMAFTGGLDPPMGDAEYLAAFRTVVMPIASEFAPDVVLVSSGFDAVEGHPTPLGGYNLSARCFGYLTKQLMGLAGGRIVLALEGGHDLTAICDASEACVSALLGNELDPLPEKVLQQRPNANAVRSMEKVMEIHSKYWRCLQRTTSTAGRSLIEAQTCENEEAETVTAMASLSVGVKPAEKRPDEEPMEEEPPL
Sequence of Histone deacetylase 2 (Q92769 whole entry, the tested form may be a part): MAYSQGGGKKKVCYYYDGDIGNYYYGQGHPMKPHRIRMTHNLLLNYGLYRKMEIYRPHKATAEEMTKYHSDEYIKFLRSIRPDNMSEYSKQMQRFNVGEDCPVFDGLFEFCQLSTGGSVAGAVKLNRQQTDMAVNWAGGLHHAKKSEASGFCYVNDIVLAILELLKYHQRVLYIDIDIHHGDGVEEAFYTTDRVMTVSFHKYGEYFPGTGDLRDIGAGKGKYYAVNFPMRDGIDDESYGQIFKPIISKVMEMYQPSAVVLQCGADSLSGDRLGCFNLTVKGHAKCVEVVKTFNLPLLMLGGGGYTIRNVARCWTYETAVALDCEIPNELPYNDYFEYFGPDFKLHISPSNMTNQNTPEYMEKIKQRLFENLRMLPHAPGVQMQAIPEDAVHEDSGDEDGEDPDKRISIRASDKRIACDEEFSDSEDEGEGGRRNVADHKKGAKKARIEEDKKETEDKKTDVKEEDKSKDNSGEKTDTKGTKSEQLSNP

inhibition [1]: 87% | IC50 (Histone deacetylase 2): > 10 µM | inhibition [2]: 0% | IC50 (MDA-MB-231 [4]): 0.5 to 1 µM | inhibition [5]: Dose-dependent effect | inhibition [6]: Dose-dependent effect
Compound: CC(C)(C(=O)Nc1ccc(C(=O)Nc2ccc(F)cc2N)cc1)c1ccccc1
IC50 (MDA-MB-231 [3]): ≥ 10 µM | inhibition (MDA-MB-231 [7]): Dose-dependent effect | inhibition (MDA-MB-231 [8]): Active
